Consider 24 compounds from ChEMBL document CHEMBL1143374, “Solution- and solid-phase synthesis and anti-HIV activity of maslinic acid derivatives containing amino acids and peptides” (2009).

The source made the active and inactive calls. The rule behind the calls is not given here.

The subject of assay [1] is Human immunodeficiency virus 1. Nature of the assay: Antiviral activity against HIV1 NL4-3 infected human MT2 cells assessed as viral infection at 25 uM administered 30 mins before viral challenge by luciferase reporter gene activation assay relative to control. The assay is classed as functional. The procedure, abridged: (§1)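 MT-2 cells at 10^6/mL in RPMI 1640 with 10% heat-inactivated FBS, 37 °C, 5% CO2. Cells were pretreated 30 min, then infected with VSV-pseudotyped pNL4-3.Luc.R−E− virus made in 293T cells (200 ng p24). After 20 h: PBS wash, lysis in Tris-phosphate pH 7.8 buffer, luciferase read. Value is % of untreated infected cells (100%), ±S.D.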
In general terms: Reporter assays use an easily measured gene product as a stand-in for the process of interest.

The test system of assay [2] is Human immunodeficiency virus 1. Nature of the assay: Antiviral activity against HIV1 NL4-3 infected human MT2 cells assessed as viral infection at 10 uM administered 30 mins before viral challenge by luciferase reporter gene activation assay relative to control. The class given is functional. Put shortly: as §1
For assay [3], the system named is MT2. In words: Cell cycle arrest in HIV1 NL4-3 infected human MT2 cells assessed as accumulation at G0/G1 phase at 25 uM administered 30 mins before viral challenge measured after 24 hrs by propidium iodide staining and flow cytometry. The assay is classed as functional. The procedure, abridged:
(§2)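 MT-2 cells at 10^6/mL were pretreated 30 min, then infected 24 h with VSV-pseudotyped HIV-1 luciferase virus. Phase percentages were taken; apoptosis was scored as the sub-G0/G1 (hypodiploid) fraction.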
On the technique in general: In flow cytometry, cells or beads pass a laser one at a time.

The test system of assay [4] is MT2. Nature of the assay: Cell cycle arrest in HIV1 NL4-3 infected human MT2 cells assessed as accumulation at G2/M phase at 10 uM administered 30 mins before viral challenge measured after 24 hrs by propidium iodide staining and flow cytometry. The class given is functional. The procedure, abridged:
as §2

Assay [5] has as its system MT2. In words: Induction of apoptosis in HIV1 NL4-3 infected human MT2 cells at 25 uM administered 30 mins before viral challenge measured after 24 hrs by propidium iodide staining and flow cytometry. The class given is functional. Put shortly:
as §2

Assay [6] has as its system MT2. Nature of the assay: Cell cycle arrest in HIV1 NL4-3 infected human MT2 cells assessed as accumulation at S phase at 10 uM administered 30 mins before viral challenge measured after 24 hrs by propidium iodide staining and flow cytometry. The assay is classed as functional. Put shortly: as §2
Assay [7] has as its system MT2. In words: Cell cycle arrest in HIV1 NL4-3 infected human MT2 cells assessed as accumulation at G2/M phase at 25 uM administered 30 mins before viral challenge measured after 24 hrs by propidium iodide staining and flow cytometry. The class given is functional. Put shortly:
as §2

Assay [8] has as its system MT2. Nature of the assay: Cell cycle arrest in HIV1 NL4-3 infected human MT2 cells assessed as accumulation at S phase at 25 uM administered 30 mins before viral challenge measured after 24 hrs by propidium iodide staining and flow cytometry. The assay is classed as functional. The procedure, abridged:
as §2

In assay [9] the test system is MT2. Nature of the assay: Cell cycle arrest in HIV1 NL4-3 infected human MT2 cells assessed as accumulation at G0/G1 phase at 10 uM administered 30 mins before viral challenge measured after 24 hrs by propidium iodide staining and flow cytometry. The assay is classed as functional. Put shortly:
as §2

The subject of assay [10] is MT2. Nature of the assay: Induction of apoptosis in HIV1 NL4-3 infected human MT2 cells at 10 uM administered 30 mins before viral challenge measured after 24 hrs by propidium iodide staining and flow cytometry. The class given is functional. The procedure, abridged:
as §2

For assay [11], the system named is MT2. Nature of the assay: Induction of apoptosis in HIV1 NL4-3 infected human MT2 cells administered 30 mins before viral challenge measured after 24 hrs by propidium iodide staining and flow cytometry. The class given is functional, cell-based. The procedure, abridged:
as §2

Consider `CC(C)[C@H](NC(=O)[C@]12CCC(C)(C)C[C@H]1C1=CC[C@@H]3[C@@]4(C)C[C@@H](O)[C@H](O)C(C)(C)[C@@H]4CC[C@@]3(C)[C@]1(C)CC2)C(=O)O`, for which the results for the Activity in assay [1] and in assay [2] were 121.2% and 102.8%, respectively.

Consider `C[C@H](NC(=O)[C@]12CCC(C)(C)C[C@H]1C1=CC[C@@H]3[C@@]4(C)C[C@@H](O)[C@H](O)C(C)(C)[C@@H]4CC[C@@]3(C)[C@]1(C)CC2)C(=O)O`, for which the Activity in assay [1] was determined as 60.9%; in assay [2], 124.2%.

`COC(=O)CCCCCCCCCCNC(=O)[C@]12CCC(C)(C)C[C@H]1C1=CC[C@@H]3[C@@]4(C)C[C@@H](O)[C@H](O)C(C)(C)[C@@H]4CC[C@@]3(C)[C@]1(C)CC2`: the results for the Activity in [1] and in assay [2] were 35.6% and 66.9%, respectively.

As to `CC1(C)CC[C@]2(C(=O)O)CC[C@]3(C)C(=CC[C@@H]4[C@@]5(C)C[C@@H](O)[C@H](O)C(C)(C)[C@@H]5CC[C@]43C)[C@@H]2C1` [MASLINIC ACID], the Activity in the assay with MT2 [3] was 23.1%; in the assay with MT2 [4], 18.4%; in [1], 6.7%; in the assay with MT2 [5], 51.8%; in [2] it was 56.3%; in the assay on MT2 [6] it was 20.6%. Also, the Activity with MT2 [7] came to 7.5%; with MT2 [8] it was 17.7%; in the assay on MT2 [9] it was 47.9%; in the assay with MT2 [10] it was 13.5%.

For the compound `C[C@H](NC(=O)CCCCCCCCCCNC(=O)[C@]12CCC(C)(C)C[C@H]1C1=CC[C@@H]3[C@@]4(C)C[C@@H](O)[C@H](O)C(C)(C)[C@@H]4CC[C@@]3(C)[C@]1(C)CC2)C(=O)O`, the Activity is 27.6% in assay [1] and 71.7% in [2].

With `C[C@H](NC(=O)CCCNC(=O)[C@]12CCC(C)(C)C[C@H]1C1=CC[C@@H]3[C@@]4(C)C[C@@H](O)[C@H](O)C(C)(C)[C@@H]4CC[C@@]3(C)[C@]1(C)CC2)C(=O)O`, the Activity in assay [1] was 50.1%; in assay [2], 83.7%.

Consider `CC(C)[C@H](NC(=O)CCCNC(=O)[C@]12CCC(C)(C)C[C@H]1C1=CC[C@@H]3[C@@]4(C)C[C@@H](O)[C@H](O)C(C)(C)[C@@H]4CC[C@@]3(C)[C@]1(C)CC2)C(=O)O`, for which the values for the Activity in assay [1] and in assay [2] were 130.2% and 66.2%, respectively.

As for `COC(=O)CNC(=O)[C@]12CCC(C)(C)C[C@H]1C1=CC[C@@H]3[C@@]4(C)C[C@@H](O)[C@H](O)C(C)(C)[C@@H]4CC[C@@]3(C)[C@]1(C)CC2`, the results for the Activity in assay [1] and in [2] were 56.3% and 75.5%, respectively.

`COC(=O)[C@H](C)NC(=O)[C@]12CCC(C)(C)C[C@H]1C1=CC[C@@H]3[C@@]4(C)C[C@@H](O)[C@H](O)C(C)(C)[C@@H]4CC[C@@]3(C)[C@]1(C)CC2`: the Activity is 8.9% in [1] and 63.6% in assay [2].

`C[C@H](NC(=O)[C@]12CCC(C)(C)C[C@H]1C1=CC[C@@H]3[C@@]4(C)C[C@@H](O)[C@H](O)C(C)(C)[C@@H]4CC[C@@]3(C)[C@]1(C)CC2)C(=O)NCC(=O)O`: the Activity in assay [1] is reported as 184.8%; in assay [2] it was 134.5%.

With `C[C@H](NC(=O)CCCCCNC(=O)[C@]12CCC(C)(C)C[C@H]1C1=CC[C@@H]3[C@@]4(C)C[C@@H](O)[C@H](O)C(C)(C)[C@@H]4CC[C@@]3(C)[C@]1(C)CC2)C(=O)O`, the Activity is 70.2% in [1] and 107% in assay [2].

For the compound `CC1(C)CC[C@]2(C(=O)NCCCC(=O)O)CC[C@]3(C)C(=CC[C@@H]4[C@@]5(C)C[C@@H](O)[C@H](O)C(C)(C)[C@@H]5CC[C@]43C)[C@@H]2C1`, the Activity in assay [1] was found to be 93.8%; in [2], 126.4%.

Turning to `COC(=O)[C@@H](NC(=O)[C@]12CCC(C)(C)C[C@H]1C1=CC[C@@H]3[C@@]4(C)C[C@@H](O)[C@H](O)C(C)(C)[C@@H]4CC[C@@]3(C)[C@]1(C)CC2)C(C)C`, the Activity in [1] stood at 11.1%; in assay [2] it was 72%.

As for `COC(=O)CCCNC(=O)[C@]12CCC(C)(C)C[C@H]1C1=CC[C@@H]3[C@@]4(C)C[C@@H](O)[C@H](O)C(C)(C)[C@@H]4CC[C@@]3(C)[C@]1(C)CC2`, the Activity in [1] came to 12%; in assay [2], 32.5%. Moreover, the outcome in the assay with MT2 [11] was Active.

On to `CC1(C)CC[C@]2(C(=O)NCCCCCC(=O)NCC(=O)O)CC[C@]3(C)C(=CC[C@@H]4[C@@]5(C)C[C@@H](O)[C@H](O)C(C)(C)[C@@H]5CC[C@]43C)[C@@H]2C1`, for which the Activity in assay [1] was 122.1%; in assay [2], 125.7%.

On to `CC1(C)CC[C@]2(C(=O)NCC(=O)O)CC[C@]3(C)C(=CC[C@@H]4[C@@]5(C)C[C@@H](O)[C@H](O)C(C)(C)[C@@H]5CC[C@]43C)[C@@H]2C1`, for which the values for the Activity in assay [1] and in assay [2] were 130.7% and 162.1%, respectively.

For the compound `C[C@H](NC(=O)CCCCCNC(=O)[C@]12CCC(C)(C)C[C@H]1C1=CC[C@@H]3[C@@]4(C)C[C@@H](O)[C@H](O)C(C)(C)[C@@H]4CC[C@@]3(C)[C@]1(C)CC2)C(=O)NCC(=O)O`, the Activity in assay [1] came to 89.6%; in assay [2] it was 170.2%.

With `CC1(C)CC[C@]2(C(=O)NCCCCCCCCCCC(=O)O)CC[C@]3(C)C(=CC[C@@H]4[C@@]5(C)C[C@@H](O)[C@H](O)C(C)(C)[C@@H]5CC[C@]43C)[C@@H]2C1`, the Activity in the assay on MT2 [3] is 53.7%; in the assay with MT2 [4], 15.1%; in assay [1], 21.5%; in the assay on MT2 [5] it was 5.2%; in assay [2], 56.7%; in the assay with MT2 [6], 18.8%. Moreover, the Activity is given as 18.9% with MT2 [7], 22.2% with MT2 [8], 62.6% with MT2 [9] and 3.5% in the assay on MT2 [10].

As for `CC(C)[C@H](NC(=O)CCCCCCCCCCNC(=O)[C@]12CCC(C)(C)C[C@H]1C1=CC[C@@H]3[C@@]4(C)C[C@@H](O)[C@H](O)C(C)(C)[C@@H]4CC[C@@]3(C)[C@]1(C)CC2)C(=O)O`, the Activity worked out at 59.2% in the assay with MT2 [3]; 21.6% with MT2 [4]; 21.2% in assay [1]; 4.6% in the assay on MT2 [5]; 44.9% in assay [2]; 21.4% in the assay on MT2 [6]. The Activity turned out to be 15.5% with MT2 [7], 20.5% in the assay on MT2 [8], 54.6% in the assay with MT2 [9] and 2.1% in the assay with MT2 [10].

Take `CC1(C)CC[C@]2(C(=O)NCCCC(=O)NCC(=O)O)CC[C@]3(C)C(=CC[C@@H]4[C@@]5(C)C[C@@H](O)[C@H](O)C(C)(C)[C@@H]5CC[C@]43C)[C@@H]2C1`: the Activity is 143.3% in assay [1] and 112.3% in assay [2].

In the case of `CC(C)[C@H](NC(=O)CCCCCNC(=O)[C@]12CCC(C)(C)C[C@H]1C1=CC[C@@H]3[C@@]4(C)C[C@@H](O)[C@H](O)C(C)(C)[C@@H]4CC[C@@]3(C)[C@]1(C)CC2)C(=O)O`, the figures for the Activity in assay [1] and in assay [2] were 96.5% and 83.8%, respectively.

`CC1(C)CC[C@]2(C(=O)NCCCCCCCCCCC(=O)NCC(=O)O)CC[C@]3(C)C(=CC[C@@H]4[C@@]5(C)C[C@@H](O)[C@H](O)C(C)(C)[C@@H]5CC[C@]43C)[C@@H]2C1`: the figures for the Activity in assay [1] and in assay [2] were 49.8% and 85.6%, respectively.

As to `COC(=O)CCCCCNC(=O)[C@]12CCC(C)(C)C[C@H]1C1=CC[C@@H]3[C@@]4(C)C[C@@H](O)[C@H](O)C(C)(C)[C@@H]4CC[C@@]3(C)[C@]1(C)CC2`, the Activity was found to be 36.8% in [1] and 69.6% in assay [2].

For `CC1(C)CC[C@]2(C(=O)NCCCCCC(=O)O)CC[C@]3(C)C(=CC[C@@H]4[C@@]5(C)C[C@@H](O)[C@H](O)C(C)(C)[C@@H]5CC[C@]43C)[C@@H]2C1`, the Activity was determined as 79.3% in [1] and 146.4% in assay [2].
